The source made the active and inactive calls. No cut-off for these calls is given here.
Assays:
[1] = biological target: T1, Nucleotide-binding oligomerization domain-containing protein 1 (Homo sapiens) (UniProt Q9Y239); assay: Inhibition of NOD1 in human THP1 cells assessed as suppression of C12-iE-DAP-stimulated p38 phosphorylation at 1 to 10 uM preincubated for 1 hr followed by C12-iE-DAP stimulation after 45 mins by Western blot analysis; assay type: cell-based
T1 sequence (whole entry): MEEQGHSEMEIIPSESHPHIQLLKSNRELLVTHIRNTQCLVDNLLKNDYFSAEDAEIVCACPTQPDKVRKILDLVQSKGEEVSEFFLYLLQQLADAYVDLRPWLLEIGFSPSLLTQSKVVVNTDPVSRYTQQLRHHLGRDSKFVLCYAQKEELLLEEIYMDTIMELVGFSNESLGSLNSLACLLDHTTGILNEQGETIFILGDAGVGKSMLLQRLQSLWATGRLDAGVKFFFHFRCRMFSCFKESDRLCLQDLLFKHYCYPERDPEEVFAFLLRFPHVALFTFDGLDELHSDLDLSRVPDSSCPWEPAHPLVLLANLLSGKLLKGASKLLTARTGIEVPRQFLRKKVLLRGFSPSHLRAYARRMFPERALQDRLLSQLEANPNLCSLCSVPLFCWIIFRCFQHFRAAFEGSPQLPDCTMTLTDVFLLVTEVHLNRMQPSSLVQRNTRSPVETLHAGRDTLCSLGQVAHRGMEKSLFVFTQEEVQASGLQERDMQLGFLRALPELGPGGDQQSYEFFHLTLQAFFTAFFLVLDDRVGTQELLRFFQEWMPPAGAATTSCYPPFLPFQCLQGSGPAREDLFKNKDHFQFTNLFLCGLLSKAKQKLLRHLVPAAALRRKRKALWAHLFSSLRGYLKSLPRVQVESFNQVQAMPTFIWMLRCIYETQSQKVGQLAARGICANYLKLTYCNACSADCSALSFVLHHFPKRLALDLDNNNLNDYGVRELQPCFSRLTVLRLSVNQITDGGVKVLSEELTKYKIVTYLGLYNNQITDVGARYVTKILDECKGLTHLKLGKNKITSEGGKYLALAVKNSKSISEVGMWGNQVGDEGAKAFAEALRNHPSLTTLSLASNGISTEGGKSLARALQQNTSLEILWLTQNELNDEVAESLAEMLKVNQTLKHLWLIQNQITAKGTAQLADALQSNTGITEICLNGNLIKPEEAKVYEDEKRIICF
Outline: (§1)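 PMA (20 ng/mL, 48 h)-differentiated THP1 macrophages rested 24 h in PMA-free medium, serum-starved (0.1% FBS) overnight, pretreated 1 h with compound, stimulated 45 min with C12-iE-DAP 50 ng/mL. Lysates run on 8% SDS-PAGE, immunoblotted for phospho and total RIP2, p38, JNK, ERK and IκBα.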

[2] = biological target: T1, Nucleotide-binding oligomerization domain-containing protein 1 (Homo sapiens); assay: Inhibition of NOD1 in human PBMC-derived macrophages assessed as reduction in C12-iE-DAP-stimulated p38 phosphorylation at 1 to 10 uM preincubated for 1 hr followed by C12-iE-DAP stimulation for 45 mins by Western blot analysis
[3] = biological target: T2, Nucleotide-binding oligomerization domain-containing protein 2 (Homo sapiens, UniProt Q9HC29); assay: Inhibition of NOD2 in human PBMC-derived macrophages assessed as reduction in MDP-stimulated RIP2 phosphorylation at 1 to 10 uM preincubated for 1 hr followed by MDP stimulation for 1 hr by Western blot analysis
[4] = biological target: T1, Nucleotide-binding oligomerization domain-containing protein 1 (Homo sapiens); assay: Inhibition of NOD1 in human PBMC-derived macrophages assessed as reduction in C12-iE-DAP-stimulated TNFalpha mRNA expression at 10 uM preincubated for 1 hr followed by C12-iE-DAP stimulation for 90 mins by RT-qPCR analysis
Outline: (§2)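 Human CD14+ monocytes from donor PBMC, differentiated 7 days with M-CSF 20 ng/mL to macrophages; 1.0 × 10^6 cells pretreated 1 h with compound (final 0.1% DMSO), then C12-iE-DAP 500 ng/mL or MDP 5 μg/mL for 90 min. IL-6/TNF-α mRNA by qRT-PCR, normalized to GAPDH; stimulated response set to 100%.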

[5] = biological target: T2, Nucleotide-binding oligomerization domain-containing protein 2; assay: Inhibition of NOD2 in human PBMC-derived macrophages assessed as reduction in MDP-stimulated p38 phosphorylation at 1 to 10 uM preincubated for 1 hr followed by MDP stimulation for 1 hr by Western blot analysis
[6] = biological target: T1, Nucleotide-binding oligomerization domain-containing protein 1 (Homo sapiens); assay: Inhibition of NOD1 in human PBMC-derived macrophages assessed as reduction in C12-iE-DAP-stimulated IL6 mRNA expression at 10 uM preincubated for 1 hr followed by C12-iE-DAP stimulation for 90 mins by RT-qPCR analysis; outline: as §2
[7] = biological target: T2, Nucleotide-binding oligomerization domain-containing protein 2; assay: Inhibition of NOD2 in human PBMC-derived macrophages assessed as reduction of MDP-mediated decrease in IkBalpha levels at 1 to 10 uM preincubated for 1 hr followed by MDP stimulation for 1 hr by Western blot analysis
[8] = species on record: Homo sapiens; assay: Inhibition of human SEAP assessed as decrease in substrate hydrolysis at 10 uM
[9] = biological target: T2, Nucleotide-binding oligomerization domain-containing protein 2; assay: Inhibition of human NOD2 expressed in HEK293 cells assessed as reduction of MDP-mediated decrease in IkBalpha levels preincubated for 1 hr followed by MDP addition measured after 1 hr by Western blot analysis
[10] = biological target: Toll-like receptor 2 (Homo sapiens) (UniProt O60603); assay: Inhibition of human TLR2 expressed in HEK-Blue cells assessed as reduction in Pam3CSK4-stimulated SEAP release preincubated for 3 hrs followed by Pam3CSK4 addition measured after 20 hrs by spectrophotometric analysis; assay type: cell-based
[11] = biological target: T2, Nucleotide-binding oligomerization domain-containing protein 2; assay: Inhibition of NOD2 in human PBMC-derived macrophages assessed as reduction in MDP-stimulated TNFalpha mRNA expression at 10 uM preincubated for 1 hr followed by MDP stimulation for 90 mins by RT-qPCR analysis; outline: as §2
[12] = biological target: T1, Nucleotide-binding oligomerization domain-containing protein 1 (Homo sapiens); assay: Inhibition of NOD1 in human THP1 cells assessed as reduction of C12-iE-DAP-mediated decrease in IkBalpha levels at 1 to 10 uM preincubated for 1 hr followed by C12-iE-DAP addition measured after 45 mins by Western blot analysis; assay type: cell-based; outline: as §1
[13] = biological target: T1, Nucleotide-binding oligomerization domain-containing protein 1 (Homo sapiens); assay: Antagonist activity at human NOD1 expressed in HEK-blue cells assessed as inhibition of C12-iE-DAP-stimulated cell activation at 5 uM preincubated for 3 hrs followed by C12-iE-DAP addition measured after 20 hrs by SEAP reporter gene assay; assay type: cell-based
[14] = biological target: T2, Nucleotide-binding oligomerization domain-containing protein 2; assay: Inhibition of human NOD2 expressed in HEK293 cells assessed as suppression of MDP-stimulated RIP2 phosphorylation preincubated for 1 hr followed by MDP stimulation measured after 1 hr by Western blot analysis

T2 sequence (Q9HC29 whole entry, the tested form may be a part): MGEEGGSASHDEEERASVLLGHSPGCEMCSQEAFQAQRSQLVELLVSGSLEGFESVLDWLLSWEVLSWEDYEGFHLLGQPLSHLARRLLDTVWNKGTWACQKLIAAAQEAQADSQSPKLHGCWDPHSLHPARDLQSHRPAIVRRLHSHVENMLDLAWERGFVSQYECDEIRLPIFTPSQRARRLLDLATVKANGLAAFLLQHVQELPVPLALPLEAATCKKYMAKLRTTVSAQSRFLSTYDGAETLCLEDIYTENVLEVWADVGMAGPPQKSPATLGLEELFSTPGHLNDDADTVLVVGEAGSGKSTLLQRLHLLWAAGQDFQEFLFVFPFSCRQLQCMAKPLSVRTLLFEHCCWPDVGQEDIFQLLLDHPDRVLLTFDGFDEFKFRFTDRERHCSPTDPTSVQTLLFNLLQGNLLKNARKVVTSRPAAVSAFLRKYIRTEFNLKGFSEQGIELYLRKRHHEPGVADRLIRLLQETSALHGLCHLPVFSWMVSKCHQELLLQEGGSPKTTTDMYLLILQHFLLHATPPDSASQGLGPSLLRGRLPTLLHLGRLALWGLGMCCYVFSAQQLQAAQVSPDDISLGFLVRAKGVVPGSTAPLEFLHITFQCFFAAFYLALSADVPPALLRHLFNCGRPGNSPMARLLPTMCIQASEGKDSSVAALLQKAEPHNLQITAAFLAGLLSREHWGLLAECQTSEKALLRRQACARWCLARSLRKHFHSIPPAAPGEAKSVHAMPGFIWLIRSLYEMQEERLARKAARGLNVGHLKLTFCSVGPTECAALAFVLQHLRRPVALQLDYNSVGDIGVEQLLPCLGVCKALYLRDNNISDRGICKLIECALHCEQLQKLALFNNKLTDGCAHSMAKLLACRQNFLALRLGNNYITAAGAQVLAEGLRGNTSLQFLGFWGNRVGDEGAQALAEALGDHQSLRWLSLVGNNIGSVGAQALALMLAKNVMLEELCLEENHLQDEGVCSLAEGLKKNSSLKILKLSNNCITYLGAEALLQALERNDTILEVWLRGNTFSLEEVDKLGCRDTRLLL
Sequence of Toll-like receptor 2 (Homo sapiens) (O60603 whole entry, the tested form may be a part): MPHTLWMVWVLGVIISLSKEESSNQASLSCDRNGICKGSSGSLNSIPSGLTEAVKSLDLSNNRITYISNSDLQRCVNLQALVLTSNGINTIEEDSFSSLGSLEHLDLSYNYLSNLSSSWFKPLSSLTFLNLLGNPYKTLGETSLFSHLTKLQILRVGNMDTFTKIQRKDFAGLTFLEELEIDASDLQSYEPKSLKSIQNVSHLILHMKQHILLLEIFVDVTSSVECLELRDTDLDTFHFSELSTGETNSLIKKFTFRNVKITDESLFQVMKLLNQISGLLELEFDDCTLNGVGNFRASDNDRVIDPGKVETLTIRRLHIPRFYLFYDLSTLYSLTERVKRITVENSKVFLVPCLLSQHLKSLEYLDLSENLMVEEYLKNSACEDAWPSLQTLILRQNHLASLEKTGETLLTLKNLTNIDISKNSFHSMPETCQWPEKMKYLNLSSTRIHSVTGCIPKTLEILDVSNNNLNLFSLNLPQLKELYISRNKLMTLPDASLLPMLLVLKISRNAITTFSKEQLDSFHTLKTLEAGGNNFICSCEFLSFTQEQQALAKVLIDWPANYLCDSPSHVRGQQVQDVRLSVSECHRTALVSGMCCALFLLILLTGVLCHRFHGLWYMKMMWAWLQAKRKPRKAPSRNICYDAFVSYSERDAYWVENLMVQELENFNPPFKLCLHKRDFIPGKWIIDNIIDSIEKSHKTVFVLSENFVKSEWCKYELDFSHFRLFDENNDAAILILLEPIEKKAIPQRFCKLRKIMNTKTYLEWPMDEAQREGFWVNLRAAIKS

CCCNC(=O)CC[C@H]1NC(=O)c2cc(Oc3cccc(N(C)C)c3)c(NC(=O)COCc3ccccc3)cc2NC1=O
inhibition [1]: Active | inhibition [2]: Active | inhibition [3]: Active | inhibition [4]: 35.2% | inhibition [5]: Active | inhibition [6]: 54.6% | inhibition [7]: Active | inhibition [8]: inactive | inhibition [9]: Dose-dependent effect | inhibition [10]: inactive | inhibition [11]: Active | inhibition [12]: Active | inhibition [13]: 77.7% | inhibition [14]: Dose-dependent effect
